# Experimental data taken from ChEMBL document CHEMBL3525972, “Characterization of aldehyde oxidase enzyme activity in cryopreserved human hepatocytes” (Drug Metab Dispos, 2012).
# Columns and labels:
# Aldehyde oxidase [1] = target: T1, Aldehyde oxidase (Homo sapiens, UniProt Q06278); assay: Drug metabolism in cryopreserved human hepatocytes assessed as aldehyde oxidase-mediated parent compound retention time at 10 uM by LC-MS extracted ion chromatogram analysis; format: ADME, cell-based, Hepatocyte
# T1 sequence (Q06278 whole entry): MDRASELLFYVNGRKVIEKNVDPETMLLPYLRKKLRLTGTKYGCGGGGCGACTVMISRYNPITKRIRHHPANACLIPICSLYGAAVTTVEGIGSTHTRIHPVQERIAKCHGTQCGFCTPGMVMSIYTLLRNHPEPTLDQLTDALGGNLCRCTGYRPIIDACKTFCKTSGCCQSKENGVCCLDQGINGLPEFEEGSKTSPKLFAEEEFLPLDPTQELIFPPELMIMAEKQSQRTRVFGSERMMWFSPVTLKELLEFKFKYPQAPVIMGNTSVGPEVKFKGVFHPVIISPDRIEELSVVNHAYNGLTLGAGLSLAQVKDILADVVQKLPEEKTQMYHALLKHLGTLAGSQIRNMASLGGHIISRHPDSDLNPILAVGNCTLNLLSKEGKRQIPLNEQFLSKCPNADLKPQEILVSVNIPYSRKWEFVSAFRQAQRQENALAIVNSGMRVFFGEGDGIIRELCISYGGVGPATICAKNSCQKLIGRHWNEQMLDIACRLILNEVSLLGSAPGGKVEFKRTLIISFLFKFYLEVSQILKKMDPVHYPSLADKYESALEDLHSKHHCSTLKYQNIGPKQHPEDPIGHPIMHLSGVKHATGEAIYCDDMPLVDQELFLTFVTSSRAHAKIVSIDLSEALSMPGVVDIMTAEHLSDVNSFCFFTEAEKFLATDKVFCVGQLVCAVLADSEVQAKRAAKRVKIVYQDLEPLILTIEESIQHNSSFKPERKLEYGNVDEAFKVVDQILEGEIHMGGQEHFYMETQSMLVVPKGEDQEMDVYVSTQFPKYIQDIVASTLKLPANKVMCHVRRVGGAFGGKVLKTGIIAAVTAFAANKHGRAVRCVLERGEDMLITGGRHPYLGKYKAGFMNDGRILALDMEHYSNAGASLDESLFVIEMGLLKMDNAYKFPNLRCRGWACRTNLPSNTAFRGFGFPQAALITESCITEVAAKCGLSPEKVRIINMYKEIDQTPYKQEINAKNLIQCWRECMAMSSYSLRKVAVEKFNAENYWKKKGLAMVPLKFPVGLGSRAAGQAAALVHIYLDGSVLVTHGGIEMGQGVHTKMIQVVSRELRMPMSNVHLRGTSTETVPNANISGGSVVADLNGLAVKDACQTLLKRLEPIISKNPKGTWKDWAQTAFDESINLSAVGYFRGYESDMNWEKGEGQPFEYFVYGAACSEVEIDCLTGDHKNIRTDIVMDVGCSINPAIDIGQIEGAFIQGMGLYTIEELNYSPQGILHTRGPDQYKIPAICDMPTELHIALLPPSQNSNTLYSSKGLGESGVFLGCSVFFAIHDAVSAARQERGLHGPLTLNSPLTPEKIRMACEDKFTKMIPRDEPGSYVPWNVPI
# In short: (§1)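 Cryopreserved human hepatocytes (lot OOO) were thawed for ~2 min at 37°C, diluted 1/50 in warm recovery medium or WME, spun at 100 x g for 6 min, and resuspended in WME at a final 2.0 x 10^6 cells/mL. Reactions were stopped with two volumes of cold acetonitrile, then spun, dried under N2 and reconstituted. Read-out was positive-ESI Orbitrap LC-MS extracted ion chromatograms.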
# Aldehyde oxidase [2] = target: T1, Aldehyde oxidase; assay: Drug metabolism in cryopreserved human hepatocytes assessed as aldehyde oxidase-mediated 8-(3-chloro-4-fluorophenylamino)-2-imino-6-oxo-2,3,5,6-tetrahydropyrimido[5,4-d]pyrimidin-3-ium formation at 10 uM by LC-MS extracted ion chromatogram analysis; format: ADME, cell-based, Hepatocyte
# In short: as §1, with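 “cells/mL. They were incubated with 10 µM substrate for 120 min at 37°C.” for “cells/mL.”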
# Aldehyde oxidase [3] = target: T1, Aldehyde oxidase; assay: Drug metabolism in cryopreserved human hepatocytes assessed as aldehyde oxidase-mediated N-(but-1-en-2-yl)-8-(3-chloro-4-fluorophenylamino)-6-oxo-6,7-dihydropyrimido[5,4-d]pyrimidin-2-aminium formation at 10 uM by LC-MS extracted ion chromatogram analysis; format: ADME, cell-based, Hepatocyte
# In short: as §1, with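 “cells/mL. They were incubated with 10 µM substrate for 120 min at 37°C.” for “cells/mL.”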
# Aldehyde oxidase [4] = target: T1, Aldehyde oxidase; assay: Drug metabolism in cryopreserved human hepatocytes assessed as aldehyde oxidase-mediated 3-(8-(3-chloro-4-fluorophenylamino)-6-oxo-6,7-dihydropyrimido[5,4-d]pyrimidin-2-ylamino)pent-4-en-1-ylium formation at 10 uM by LC-MS extracted ion chromatogram analysis; format: ADME, cell-based, Hepatocyte
# In short: as §1, with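 “cells/mL. They were incubated with 10 µM substrate for 120 min at 37°C.” for “cells/mL.”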
# Aldehyde oxidase [5] = target: T1, Aldehyde oxidase; assay: Drug metabolism in cryopreserved human hepatocytes assessed as aldehyde oxidase-mediated metabolite formation at 10 uM by LC-MS extracted ion chromatogram analysis in presence of hydralazine
# clinical = details: human, in vivo
# Aldehyde oxidase [6] = target: T1, Aldehyde oxidase; assay: Drug level in cryopreserved human hepatocytes assessed as aldehyde oxidase-mediated metabolite formation treated with 10 uM of BIBX1382 by LC-MS extracted ion chromatogram analysis; format: ADME, cell-based, Hepatocyte
# In short: as §1, with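 “cells/mL. They were incubated with 10 µM substrate for 120 min at 37°C.” for “cells/mL.”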
# Aldehyde oxidase [7] = target: T1, Aldehyde oxidase; assay: Retention time in cryopreserved human hepatocytes assessed as aldehyde oxidase-mediated metabolite formation treated with 10 uM of XK-469 by LC-MS extracted ion chromatogram analysis; format: ADME, cell-based, Hepatocyte
# In short: as §1, with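 “cells/mL. They were incubated with 10 µM substrate for 120 min at 37°C.” for “cells/mL.”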
# Aldehyde oxidase [8] = target: T1, Aldehyde oxidase; assay: Drug level in cryopreserved human hepatocytes assessed as aldehyde oxidase-mediated metabolite formation treated with 10 uM of BIBU1476 by LC-MS extracted ion chromatogram analysis; format: ADME, cell-based, Hepatocyte
# Aldehyde oxidase [9] = target: T1, Aldehyde oxidase; assay: Retention time in cryopreserved human hepatocytes assessed as aldehyde oxidase-mediated metabolite formation treated with 10 uM of carbazeran by LC-MS extracted ion chromatogram analysis; format: ADME, cell-based, Hepatocyte
# In short: as §1, with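 “cells/mL. They were incubated with 10 µM substrate for 120 min at 37°C.” for “cells/mL.”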
# [10] = Oral bioavailability in human; format: ADME, organism-based; details: in vivo
# Aldehyde oxidase [11] = target: T1, Aldehyde oxidase; assay: Retention time in cryopreserved human hepatocytes assessed as aldehyde oxidase-mediated metabolite formation treated with 10 uM of O6-benzylguanine by LC-MS extracted ion chromatogram analysis; format: ADME, cell-based, Hepatocyte
# In short: as §1, with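 “cells/mL. They were incubated with 10 µM substrate for 120 min at 37°C.” for “cells/mL.”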
# Aldehyde oxidase [12] = target: T1, Aldehyde oxidase; assay: Retention time in cryopreserved human hepatocytes assessed as aldehyde oxidase-mediated metabolite formation treated with 10 uM of zaleplon by LC-MS extracted ion chromatogram analysis; format: ADME, cell-based, Hepatocyte
# In short: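 Cryopreserved human hepatocytes (Lot OOO), thawed at 37°C, spun at 100 x g, resuspended in Williams' Medium E, then incubated at 2.0 x 10^6 cells/mL with 10 µM substrate for 120 min at 37°C. Quenched with two volumes of cold acetonitrile, centrifuged, supernatant dried under N2 and reconstituted in 85:15 water/acetonitrile (0.1% formic acid). Analysed by high-resolution ESI-positive Orbitrap LC-MS using extracted ion chromatograms.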
# Aldehyde oxidase [13] = target: T1, Aldehyde oxidase; assay: Drug metabolism in cryopreserved human hepatocytes assessed as aldehyde oxidase-mediated N-(but-1-en-2-yl)-8-(3-chloro-4-fluorophenylamino)pyrimido[5,4-d]pyrimidin-2-aminium formation at 10 uM by LC-MS extracted ion chromatogram analysis; format: ADME, cell-based, Hepatocyte
# In short: as §1, with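 “cells/mL. They were incubated with 10 µM substrate for 120 min at 37°C.” for “cells/mL.”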
# Aldehyde oxidase [14] = target: T1, Aldehyde oxidase; assay: Drug metabolism in cryopreserved human hepatocytes assessed as aldehyde oxidase-mediated 3-(8-(3-chloro-4-fluorophenylamino)pyrimido[5,4-d]pyrimidin-2-ylamino)pent-4-en-1-ylium formation at 10 uM by LC-MS extracted ion chromatogram analysis; format: ADME, cell-based, Hepatocyte
# In short: as §1, with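 “cells/mL. They were incubated with 10 µM substrate for 120 min at 37°C.” for “cells/mL.”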
# Aldehyde oxidase [15] = target: T1, Aldehyde oxidase; assay: Drug metabolism in cryopreserved human hepatocytes assessed as aldehyde oxidase-mediated 8-(3-chloro-4-fluorophenylamino)-2-imino-2,3-dihydropyrimido[5,4-d]pyrimidin-3-ium formation at 10 uM by LC-MS extracted ion chromatogram analysis; format: ADME, cell-based, Hepatocyte
# In short: as §1, with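 “cells/mL. They were incubated with 10 µM substrate for 120 min at 37°C.” for “cells/mL.”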
smiles,measurement,setting,value
CN1CCC(Nc2ncc3nc(=O)[nH]c(Nc4ccc(F)c(Cl)c4)c3n2)CC1,Retention time,Aldehyde oxidase [1],10.7 min
same,Drug metabolism,Aldehyde oxidase [2],metabolite_detected
same,Drug metabolism,Aldehyde oxidase [3],metabolite_detected
same,Drug metabolism,Aldehyde oxidase [4],metabolite_detected
Nc1nc(OCc2ccccc2)c2[nH]cnc2n1 [6-O-BENZYLGUANINE],Drug metabolism,Aldehyde oxidase [5],metabolite_not_detected
same,Retention_time,Aldehyde oxidase [1],10.5 min
same,clearance,clinical,15.6 mL/min/kg
C=CC(CC)Nc1ncc2ncnc(Nc3ccc(F)c(Cl)c3)c2n1 (centres undefined),Drug metabolism,Aldehyde oxidase [6],metabolite_detected
C[C@@H](Oc1ccc(Oc2cnc3ccc(Cl)cc3n2)cc1)C(=O)O [R(+)XK469],Retention_time,Aldehyde oxidase [1],17.4 min
same,clearance,clinical,< 1 mL/min/kg
C[C@@H](Oc1ccc(OC2N=c3cc(Cl)ccc3=NC2=O)cc1)C(=O)O (some centres undefined),Retention_time,Aldehyde oxidase [7],15.7 min
C=C(CC)Nc1ncc2ncnc(Nc3ccc(F)c(Cl)c3)c2n1,Drug metabolism,Aldehyde oxidase [6],metabolite_detected
C=CC(CC)Nc1ncc2nc(=O)[nH]c(Nc3ccc(F)c(Cl)c3)c2n1 (centres undefined),Drug metabolism,Aldehyde oxidase [8],metabolite_detected
C=C(CC)Nc1ncc2nc(=O)[nH]c(Nc3ccc(F)c(Cl)c3)c2n1,Drug metabolism,Aldehyde oxidase [8],metabolite_detected
CCN(C(C)=O)c1cccc(-c2ccnc3c(C#N)cnn23)c1 [ZALEPLON],Retention_time,Aldehyde oxidase [1],14.5 min
same,clearance,clinical,15.7 mL/min/kg
CCNC(=O)OC1CCN(c2n[nH]c(=O)c3cc(OC)c(OC)cc23)CC1,Retention_time,Aldehyde oxidase [9],13.9 min
CCNC(=O)OC1CCN(c2nncc3cc(OC)c(OC)cc23)CC1 [CARBAZERAN],bioavailability,[10],< 5%
Nc1ncc2ncnc(Nc3ccc(F)c(Cl)c3)c2n1,Drug metabolism,Aldehyde oxidase [6],metabolite_detected
Nc1nc(OCc2ccccc2)c2[nH]c(O)nc2n1,Retention_time,Aldehyde oxidase [11],12.5 min
CCN(C(C)=O)c1cccc(-c2cc(=O)[nH]c3c(C#N)cnn23)c1,Retention_time,Aldehyde oxidase [12],12.7 min
N=c1nc2c(Nc3ccc(F)c(Cl)c3)nc(=O)[nH]c2c[nH]1,Drug metabolism,Aldehyde oxidase [8],metabolite_detected
CN1CCC(Nc2ncc3ncnc(Nc4ccc(F)c(Cl)c4)c3n2)CC1 [FALNIDAMOL],Drug metabolism,Aldehyde oxidase [5],metabolite_not_detected
same,bioavailability,[10],2%
same,Retention time,Aldehyde oxidase [1],12.5 min
same,Drug metabolism,Aldehyde oxidase [13],metabolite_detected
same,Drug metabolism,Aldehyde oxidase [14],metabolite_detected
same,Drug metabolism,Aldehyde oxidase [15],metabolite_detected
same,clearance,clinical,25 mL/min/kg
